Data as given in the RNAGym collection of RNA variant scans (doi:10.1126/science.aae0568).
This sample holds only a part of the variants without activity.

B1: tRNA (parent)
chain: GUUCCGUUGGCGUAAUGGUAACGCGUCUCCCUCCUAAGGAGAAGACUGCGGGUUCGAGUCCCGUACGGAACG

Variants of: B1
Experiment: yeast fitness relative to wild type (ratio to wild type); higher = fitter; tRNA-Arg(CCU), competitive growth, 37 C, YPD
Summary of the method: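 Genotype frequency changes were the basis for Darwinian fitness relative to wild type. The frequencies came from 100-nucleotide paired-end sequencing of gene amplicons from the start population and each end population of pooled yeast strains with tRNA-Arg(CCU) gene variants at the native locus. Competition ran in YPD at 37°C for 24 hours in six replicates, genotypes needed ≥ 100 starting reads, and estimates < 0.5 were set to 0.5.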

Variant | yeast fitness
C5G U53C A65C | ≤ 0.5
C5G U53C C55A A57G | ≤ 0.5
C5G U53G A65G | ≤ 0.5
C5G U53G C60A | ≤ 0.5
C5G U54C | 0.814
C5G U54C C55G | ≤ 0.5
C5G U54C G56C G58A | ≤ 0.5
C5G U59G C66U | ≤ 0.5
C5G U59G G63A | 0.526
C5G U64A | 0.784
C5G U64G C66U | 0.593
C5U A14C | 0.593
C5U A14C A15U G17A U26C A42U A45C | 0.508
C5U A14C A21C | 0.552
C5U A14C A21C C33U G56A | ≤ 0.5
C5U A14C A21C U53G A57C | ≤ 0.5
C5U A14C A45C A65C | 0.561
C5U A14C A69C | ≤ 0.5
C5U A14C A70U | ≤ 0.5
C5U A14C C29U C46A | ≤ 0.5
C5U A14C C55A | ≤ 0.5
C5U A14C C61U | 0.562
C5U A14C C62A | 0.504
C5U A14C G41C | 0.613

Variant | yeast fitness
C5U A14C G41C A43C | ≤ 0.5
C5U A14C G63A | ≤ 0.5
C5U A14G A21U A36U G48C C55U | 0.627
C5U A14G A40G | 0.648
C5U A14G A65G | 0.69
C5U A14G A65U G67A | 0.689
C5U A14G C24U A40U C55G | ≤ 0.5
C5U A14G C24U U28C | ≤ 0.5
C5U A14G C29U A37U | ≤ 0.5
C5U A14G C33G A40G | ≤ 0.5
C5U A14G G67A | 0.642
C5U A14G U26C | 0.662
C5U A14G U26C C30U A42C C61G | ≤ 0.5
C5U A14U A21G A65C | ≤ 0.5
C5U A14U C29U C46G | ≤ 0.5
C5U A14U C30U G39C | ≤ 0.5
C5U A14U C31G G63A | 0.575
C5U A14U C46U G52C A69U | ≤ 0.5
C5U A14U G17C A36U | ≤ 0.5
C5U A14U G17C C33U G52C G63A | ≤ 0.5
C5U A14U G41C | ≤ 0.5
C5U A14U U16A | ≤ 0.5
C5U A14U U32A U54C C55U | ≤ 0.5
C5U A15C | 0.763

Variant | yeast fitness
C5U A15C A21G C27U C46U | ≤ 0.5
C5U A15G A20G C27G C33U G63A | ≤ 0.5
C5U A15G A42C C49A | ≤ 0.5
C5U A15G A42G G58C G68A | ≤ 0.5
C5U A15G C22G G41A A45U U47A C62U A69U | ≤ 0.5
C5U A15G C22U A37U A65C | ≤ 0.5
C5U A15G C60A A70C | ≤ 0.5
C5U A15G C66U | 0.632
C5U A15G G58C G68A | 0.51
C5U A15G U16A A20G U28A C30A C33A A36U | ≤ 0.5
C5U A15G U19A A21U C34U | ≤ 0.5
C5U A15U A20C C55A | ≤ 0.5
C5U A15U C30G C33G A40G A43U | ≤ 0.5
C5U A15U C31U A43U C49U | ≤ 0.5
C5U A15U G17A C46G G63C C66A | ≤ 0.5
C5U A15U G17C U26C | ≤ 0.5
C5U A15U G25A C29U C31U C34U | ≤ 0.5
C5U A15U G39A U53A G68C | ≤ 0.5
C5U A15U G63A A70U | 0.807
C5U A15U U16A C29U C55U | ≤ 0.5
C5U A15U U54A C55U C66A | ≤ 0.5
C5U A20C A21U U53C U64A | ≤ 0.5
C5U A20C A36G | 0.632
C5U A20C A36G G52C | 0.567

Variant | yeast fitness
C5U A20C A40C C61U G68C | ≤ 0.5
C5U A20C A70U | 0.732
C5U A20C C27U G39A G56A G58C | ≤ 0.5
C5U A20C C29A C49G A57G | ≤ 0.5
C5U A20C C29U C34A C46A G50A A57U | ≤ 0.5
C5U A20C C34A U64C | ≤ 0.5
C5U A20C G23C C24U C31U U64C | ≤ 0.5
C5U A20C G39C G58A | ≤ 0.5
C5U A20C G67A | 1.01
C5U A20C U53A | 0.544
C5U A20G C22G C29A A45U | 0.563
C5U A20G U35C A37G | ≤ 0.5
C5U A20U A36G | 0.674
C5U A20U A45C C60U C61A | ≤ 0.5
C5U A20U C30G C66U | ≤ 0.5
C5U A20U C30U | ≤ 0.5
C5U A20U C30U G63A | ≤ 0.5
C5U A20U C49G A69C | ≤ 0.5
C5U A20U C61U C62U | ≤ 0.5
C5U A20U G50A U59C | 0.544
C5U A20U G56C A65G A70U | ≤ 0.5
C5U A20U U26A C49A A57C C62U | ≤ 0.5
C5U A20U U28G U32G C34G | ≤ 0.5
C5U A21C | 0.897

Variant | yeast fitness
C5U A21C C31G C66U | 0.528
C5U A21C C31U | 0.695
C5U A21G A42U G58A | 1.02
C5U A21G A57C | 0.562
C5U A21G C27U G41A | ≤ 0.5
C5U A21G C27U G41A G63U | ≤ 0.5
C5U A21G C29U A45U | 0.538
C5U A21G G39C | 0.515
C5U A21G G44C A57U C62U | ≤ 0.5
C5U A21U | 0.766
C5U A21U A37C C61A A65C | ≤ 0.5
C5U A21U A40U | 0.57
C5U A21U C30G C66A | 0.552
C5U A21U C30G G58C | ≤ 0.5
C5U A21U C31G A37C C66U | 0.51
C5U A21U C31U G52A A69G | ≤ 0.5
C5U A21U C33U G50A | 0.65
C5U A21U C62U A70C | ≤ 0.5
C5U A21U G68A | ≤ 0.5
C5U A21U U28C C30G A70U | ≤ 0.5
C5U A21U U53A A57U C60A G68C | ≤ 0.5
C5U A36G C55G | ≤ 0.5
C5U A36U A70U | 0.628
C5U A36U C49G | ≤ 0.5

Variant | yeast fitness
C5U A37C A43C A45C | ≤ 0.5
C5U A37C C60U G67A | 0.558
C5U A37C C61G | ≤ 0.5
C5U A37C C61U | 0.627
C5U A37C G50C | ≤ 0.5
C5U A37C G52C | ≤ 0.5
C5U A37G A40C U47A | ≤ 0.5
C5U A37G A43C G63C | ≤ 0.5
C5U A37G G56C | 0.533
C5U A37G G56C A65C | ≤ 0.5
C5U A37G U59G G68C | ≤ 0.5
C5U A37U A42U A69U | ≤ 0.5
C5U A37U C61U | 0.623
C5U A40C A42G | 0.558
C5U A40C A65U | 0.643
C5U A40G C49U C62U A65G | ≤ 0.5
C5U A40U A42C A65U | ≤ 0.5
C5U A40U A42G A57C | ≤ 0.5
C5U A42C A69C | 0.803
C5U A42C C60G | ≤ 0.5
C5U A42G A45U C60G | ≤ 0.5
C5U A42G G51C G56A | 0.698
C5U A42G G56C | ≤ 0.5
C5U A42U | 0.838

Variant | yeast fitness
C5U A42U C49G C60A | 0.575
C5U A42U C55U A69C | ≤ 0.5
C5U A43C | 0.813
C5U A43C C49U G50A | ≤ 0.5
C5U A43G G48A | 0.678
C5U A43U C49U | 0.555
C5U A43U C66U | 0.68
C5U A43U G44A C46A | ≤ 0.5
C5U A43U G50U | 0.657
C5U A45C A70G | 0.76
C5U A45C A70U | 0.813
C5U A45C C49U G56A | 0.616
C5U A45C G56C | 0.572
C5U A45C G63C | ≤ 0.5
C5U A45G A69G | 0.909
C5U A45G C61G C66U A69U | ≤ 0.5
C5U A45G C62U | 0.994
C5U A45U C46G | ≤ 0.5
C5U A45U C46G C60A | 0.597
C5U A45U C62G A65G | 0.698
C5U A45U C62G G63A | ≤ 0.5
C5U A57G G63A | 0.63
C5U A57U C61U | 0.59
